Data on 4 compounds can be found in ChEMBL document CHEMBL2331091, “Synthesis and pharmacological evaluation of some novel 2-(5-hydroxy-5-trifluoromethyl-4,5-dihydropyrazol-1-yl)-4-(coumarin-3-yl)thiazoles” (2013).

In brackets after ≈: the same amount, converted by molar mass.

The first assay deals with Klebsiella aerogenes. Put plainly: Antibacterial activity against Klebsiella aerogenes assessed as diameter of growth inhibition zone at 2 mg/ml at 37 degC after 24 hrs by agar well diffusion method. It is filed as functional. Conditions: read-out: DIZ. In general terms: A growth-free zone around the sample is the usual read-out of agar diffusion tests.
For `O=c1oc2ccccc2cc1-c1csc(N2N=C(c3ccc(Cl)cc3)C[C@@]2(O)C(F)(F)F)n1`, the zone of inhibition at 2000 µg/mL came out at 10.1 mm.

The next assay has as its system Proteus mirabilis. Put plainly: Antibacterial activity against Proteus mirabilis assessed as growth inhibition at 37 degC after overnight incubation by agar well diffusion method. Format: functional.
Conditions: not given
Take `O=c1oc2ccccc2cc1-c1csc(N2N=C(c3ccc(Cl)cc3)C[C@@]2(O)C(F)(F)F)n1`: the MIC amounted to 4 µg/mL (≈ 8.13 µM).

For a further assay, the system named is Bacillus subtilis. Put plainly: Antibacterial activity against Bacillus subtilis assessed as diameter of growth inhibition zone at 2 mg/ml at 37 degC after 24 hrs by agar well diffusion method. To be noted: read-out: DIZ. It is filed as functional.
Turning to `O=c1oc2ccccc2cc1-c1csc(N2N=C(c3ccc(Cl)cc3)C[C@@]2(O)C(F)(F)F)n1`, the zone of inhibition at 2000 µg/mL came out at 15.7 mm.

The test system of another assay is Proteus mirabilis. The assay is described as follows: Antibacterial activity against Proteus mirabilis assessed as diameter of growth inhibition zone at 2 mg/ml at 37 degC after 24 hrs by agar well diffusion method. To be noted: read-out: DIZ. Format: functional.
Turning to `O=c1oc2ccccc2cc1-c1csc(N2N=C(c3ccc(Cl)cc3)C[C@@]2(O)C(F)(F)F)n1`, the zone of inhibition at 2000 µg/mL came to 15.2 mm.

The next assay concerns Staphylococcus epidermidis. The assay is described as follows: Antibacterial activity against Staphylococcus epidermidis assessed as diameter of growth inhibition zone at 2 mg/ml at 37 degC after 24 hrs by agar well diffusion method. Format: functional. Conditions: read-out: DIZ.
For `O=c1oc2ccccc2cc1-c1csc(N2N=C(c3ccc(Cl)cc3)C[C@@]2(O)C(F)(F)F)n1`, the zone of inhibition at 2000 µg/mL turned out to be 15.1 mm.

The test system of the next assay is Staphylococcus aureus. Put plainly: Antibacterial activity against Staphylococcus aureus assessed as growth inhibition at 37 degC after overnight incubation by agar well diffusion method.
Conditions: not given
It is filed as functional.
In the case of `O=c1oc2ccccc2cc1-c1csc(N2N=C(c3ccc(Cl)cc3)C[C@@]2(O)C(F)(F)F)n1`, the minimal inhibitory concentration (MIC) was 16 µg/mL (≈ 32.5 µM).

The next assay relates to Klebsiella aerogenes. The assay is described as follows: Antibacterial activity against Klebsiella aerogenes assessed as growth inhibition at 37 degC after overnight incubation by agar well diffusion method.
Conditions: not given
Format: functional.
Consider `O=c1oc2ccccc2cc1-c1csc(N2N=C(c3ccc(Cl)cc3)C[C@@]2(O)C(F)(F)F)n1`, for which the MIC was 8 µg/mL (≈ 16.3 µM).

In a further assay the test system is Staphylococcus epidermidis. Put plainly: Antibacterial activity against Staphylococcus epidermidis assessed as growth inhibition at 37 degC after overnight incubation by agar well diffusion method. Format: functional.
Conditions: not given
For the compound `O=c1oc2ccccc2cc1-c1csc(N2N=C(c3ccc(Cl)cc3)C[C@@]2(O)C(F)(F)F)n1`, the MIC was determined as 64 µg/mL (≈ 130 µM).

The subject of the next assay is Pseudomonas aeruginosa. Put plainly: Antibacterial activity against Pseudomonas aeruginosa assessed as diameter of growth inhibition zone at 2 mg/ml at 37 degC after 24 hrs by agar well diffusion method. Format: functional. Conditions: read-out: DIZ.
For `O=c1oc2ccccc2cc1-c1csc(N2N=C(c3ccc(Cl)cc3)C[C@@]2(O)C(F)(F)F)n1`, the zone of inhibition at 2000 µg/mL amounted to 8.1 mm.

Another assay concerns Rattus norvegicus. The assay is described as follows: Antiinflammatory activity in Wistar albino rat assessed as inhibition of carrageenan-induced paw edema at 50 mg/kg, po administered 30 mins prior to carrageenan challenge measured after 2 hrs by plethysmometer analysis. Format: functional.
Conditions: not given
The procedure, abridged: (§1)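 Male Wistar albino rats, 200-250 g, five per group, fasted from 12 h before and during the test. Compounds were given orally at 50 mg/kg 30 min before sub-plantar injection of 0.1 ml 1% carrageenan in 0.9% saline into the left hind paw. Tween 80 vehicle controls. Paw volume was read by plethysmometer up to the tibiotarsal mark at 0-4 h. Results are mean ± SEM and % inhibition, ANOVA and Dunnett's test.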
A general note: The carrageenan paw model is a standard test of acute inflammation.
With `O=c1oc2ccccc2cc1-c1csc(N2N=C(c3ccc(Br)cc3)C[C@@]2(O)C(F)(F)F)n1`, the inhibition in vivo at 50 mg/kg was determined as 70.8%.
In the case of `O=c1oc2ccccc2cc1-c1csc(N2N=C(C(F)(F)F)C[C@@]2(O)C(F)(F)F)n1`, the inhibition in vivo at 50 mg/kg is 79.2%.
Still for that read-out and setting: the figure for `O=c1oc2ccc(Cl)cc2cc1-c1csc(N2N=C(C(F)(F)F)C[C@@]2(O)C(F)(F)F)n1` is 63.3%.
Turning to `O=c1oc2ccccc2cc1-c1csc(N2N=C(c3ccc(Cl)cc3)C[C@@]2(O)C(F)(F)F)n1`, the inhibition in vivo at 50 mg/kg stood at 82.5%.

Another assay relates to Rattus norvegicus. Put plainly: Antiinflammatory activity in Wistar albino rat assessed as inhibition of carrageenan-induced paw edema at 50 mg/kg, po administered 30 mins prior to carrageenan challenge measured after 3 hrs by plethysmometer analysis. Format: functional.
Conditions: not given
The essentials:
as §1
`O=c1oc2ccccc2cc1-c1csc(N2N=C(c3ccc(Br)cc3)C[C@@]2(O)C(F)(F)F)n1`: the inhibition in vivo at 50 mg/kg came out at 35.5%.
For the compound `O=c1oc2ccccc2cc1-c1csc(N2N=C(C(F)(F)F)C[C@@]2(O)C(F)(F)F)n1`, the inhibition in vivo at 50 mg/kg is 64.8%.
Consider `O=c1oc2ccc(Cl)cc2cc1-c1csc(N2N=C(C(F)(F)F)C[C@@]2(O)C(F)(F)F)n1`, for which the inhibition in vivo at 50 mg/kg was 54.5%.
`O=c1oc2ccccc2cc1-c1csc(N2N=C(c3ccc(Cl)cc3)C[C@@]2(O)C(F)(F)F)n1`: the inhibition in vivo at 50 mg/kg was 48%.

The subject of another assay is Escherichia coli. The assay is described as follows: Antibacterial activity against Escherichia coli assessed as diameter of growth inhibition zone at 2 mg/ml at 37 degC after 24 hrs by agar well diffusion method. Format: functional. To be noted: read-out: DIZ.
As to `O=c1oc2ccccc2cc1-c1csc(N2N=C(c3ccc(Cl)cc3)C[C@@]2(O)C(F)(F)F)n1`, the zone of inhibition at 2000 µg/mL worked out at 13.1 mm.

The next assay deals with Rattus norvegicus. The assay is described as follows: Antiinflammatory activity in Wistar albino rat assessed as inhibition of carrageenan-induced paw edema at 50 mg/kg, po administered 30 mins prior to carrageenan challenge measured after 1 hr by plethysmometer analysis. Format: functional.
Conditions: not given
The essentials:
as §1
Take `O=c1oc2ccccc2cc1-c1csc(N2N=C(c3ccc(Br)cc3)C[C@@]2(O)C(F)(F)F)n1`: the inhibition in vivo at 50 mg/kg was 76.1%.
Take `O=c1oc2ccccc2cc1-c1csc(N2N=C(C(F)(F)F)C[C@@]2(O)C(F)(F)F)n1`: the inhibition in vivo at 50 mg/kg was found to be 83.1%.
For `O=c1oc2ccc(Cl)cc2cc1-c1csc(N2N=C(C(F)(F)F)C[C@@]2(O)C(F)(F)F)n1`, the inhibition in vivo at 50 mg/kg was 85.9%.
For `O=c1oc2ccccc2cc1-c1csc(N2N=C(c3ccc(Cl)cc3)C[C@@]2(O)C(F)(F)F)n1`, the inhibition in vivo at 50 mg/kg turned out to be 77.5%.

For another assay, the system named is Pseudomonas aeruginosa. The assay is described as follows: Antibacterial activity against Pseudomonas aeruginosa assessed as growth inhibition at 37 degC after overnight incubation by agar well diffusion method.
Conditions: not given
Format: functional.
As to `O=c1oc2ccccc2cc1-c1csc(N2N=C(c3ccc(Cl)cc3)C[C@@]2(O)C(F)(F)F)n1`, the MIC was found to be 32 µg/mL (≈ 65.1 µM).

A further assay concerns Rattus norvegicus. Put plainly: Antiinflammatory activity in Wistar albino rat assessed as inhibition of carrageenan-induced paw edema at 50 mg/kg, po administered 30 mins prior to carrageenan challenge measured after 4 hrs by plethysmometer analysis. Format: functional.
Conditions: not given
The procedure, abridged:
as §1
As to `O=c1oc2ccccc2cc1-c1csc(N2N=C(c3ccc(Br)cc3)C[C@@]2(O)C(F)(F)F)n1`, the inhibition in vivo at 50 mg/kg worked out at 25.2%.
On the same count and under the same terms, the figure for `O=c1oc2ccccc2cc1-c1csc(N2N=C(C(F)(F)F)C[C@@]2(O)C(F)(F)F)n1` is 37.9%; for `O=c1oc2ccc(Cl)cc2cc1-c1csc(N2N=C(C(F)(F)F)C[C@@]2(O)C(F)(F)F)n1` it is 41.1%.
Regarding `O=c1oc2ccccc2cc1-c1csc(N2N=C(c3ccc(Cl)cc3)C[C@@]2(O)C(F)(F)F)n1`, the inhibition in vivo at 50 mg/kg was 55.4%.

A further assay relates to Bacillus subtilis. The assay is described as follows: Antibacterial activity against Bacillus subtilis assessed as growth inhibition at 37 degC after overnight incubation by agar well diffusion method. Format: functional.
Conditions: not given
Regarding `O=c1oc2ccccc2cc1-c1csc(N2N=C(c3ccc(Cl)cc3)C[C@@]2(O)C(F)(F)F)n1`, the MIC stood at 512 µg/mL (≈ 1040 µM).

In another assay the test system is Staphylococcus aureus. Put plainly: Antibacterial activity against Staphylococcus aureus assessed as diameter of growth inhibition zone at 2 mg/ml at 37 degC after 24 hrs by agar well diffusion method. It is filed as functional. To be noted: read-out: DIZ.
As for `O=c1oc2ccccc2cc1-c1csc(N2N=C(c3ccc(Cl)cc3)C[C@@]2(O)C(F)(F)F)n1`, the zone of inhibition at 2000 µg/mL amounted to 4.5 mm.

In a further assay the test system is Escherichia coli. The assay is described as follows: Antibacterial activity against Escherichia coli assessed as growth inhibition at 37 degC after overnight incubation by agar well diffusion method.
Conditions: not given
Format: functional.
Take `O=c1oc2ccccc2cc1-c1csc(N2N=C(c3ccc(Cl)cc3)C[C@@]2(O)C(F)(F)F)n1`: the MIC was 2 µg/mL (≈ 4.07 µM).

As a reminder, the MIC is the lowest concentration found to suppress growth. In general, inhibition in vivo refers to the change of the read-out against control, counted positive when it falls.
